Active and inactive are the calls of the source. No cut-off for these calls is given here.
How the values were obtained:
Mus musculus = assay: Neuroprotective activity in C57BL6J mouse distal middle cerebral artery occlusion model of permanent focal ischemia assessed as reduction in infarct size at 50 mg/kg, ip administered 2 hrs post ischemia induction measured after 24 hrs by TTC staining relative to vehicle-treated control; type: functional; set-up: scale not given: the % may be the effect or the level left; details: route intraperitoneal
In short: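 FeCl3-induced distal MCA occlusion: 10% FeCl3-saturated filter paper on intact dura along MCA under 1.5% isoflurane in N2O/O2, body temperature held at 37 ± 0.3 °C, rCBF followed by laser doppler for 3 h. Compound or DMSO vehicle given IP after 2 h ischemia. Sacrifice at 24 h; TTC staining of 1 mm slices, indirect infarct volume; surgeon and assessor blinded.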

Plasma [1] = assay: Half life in CD1 mouse plasma at 30 mg/kg, ip; type: ADME, organism-based; set-up: dose 30 mg/kg, route intraperitoneal; details: in vivo
In short: (§1)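 Male CD1 mice, 6–8 weeks old, given a single 30 mg/kg IP dose formulated as a solution in 10% Solutol, 10% Cremophor EL and 20% PEG 400 in saline. Plasma and brain were sampled at eight time points over 24 h, in triplicate. Study run at a contract lab.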

[2] = Metabolic stability in mouse plasma assessed as compound remaining measured at 2 hrs; type: ADME, cell-free; details: read-out: Stability
In short: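 Compound was incubated in mouse plasma, and the percent remaining was measured at 2 h. Run at a contract lab.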

[3] = biological target: T1, Prostaglandin G/H synthase 1 (Ovis aries) (UniProt P05979); assay: Inhibition of ovine COX-1 using arachidonic acid as substrate assessed as consumption of oxygen at 5 uM preincubated for 5 mins followed by substrate addition by oxygen electrode-based assay relative to control
T1 sequence (whole entry): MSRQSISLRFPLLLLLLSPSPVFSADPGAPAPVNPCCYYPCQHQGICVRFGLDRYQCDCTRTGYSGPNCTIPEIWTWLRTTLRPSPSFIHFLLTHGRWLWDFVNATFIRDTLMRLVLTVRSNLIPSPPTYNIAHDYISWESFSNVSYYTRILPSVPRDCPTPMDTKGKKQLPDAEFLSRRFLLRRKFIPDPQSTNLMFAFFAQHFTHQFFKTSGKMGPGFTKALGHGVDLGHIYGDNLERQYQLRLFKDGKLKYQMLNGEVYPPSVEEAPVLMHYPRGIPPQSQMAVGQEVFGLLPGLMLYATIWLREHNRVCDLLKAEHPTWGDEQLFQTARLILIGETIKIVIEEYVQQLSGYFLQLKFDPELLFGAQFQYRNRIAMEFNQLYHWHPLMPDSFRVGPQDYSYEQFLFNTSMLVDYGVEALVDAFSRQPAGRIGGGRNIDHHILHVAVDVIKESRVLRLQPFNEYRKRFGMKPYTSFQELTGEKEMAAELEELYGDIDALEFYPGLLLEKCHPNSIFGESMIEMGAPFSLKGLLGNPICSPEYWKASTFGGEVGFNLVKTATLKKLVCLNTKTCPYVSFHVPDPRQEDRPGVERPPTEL
In short: (§2)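 COX-1 or COX-2 (2–5 μg) in 0.1 M Tris-HCl pH 8.0 with 5 mM EDTA, 2 mM phenol and 1 μM hematin at 37 °C. Inhibitor was preincubated 5 min, then 100 μM arachidonic acid was added. Oxygen consumption was read on an oxygen electrode, and percent inhibition was calculated against a DMSO control, with indomethacin as positive control.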

[4] = biological target: T2, Polyunsaturated fatty acid lipoxygenase ALOX15 (Mus musculus) (UniProt P39654); assay: Inhibition of 12/15-lipoxygenase in mouse HT22 cells assessed as protection against glutamate-induced cell death after 24 hrs by LDH release assay; type: cell-based; details: HT-22
T2 sequence (whole entry): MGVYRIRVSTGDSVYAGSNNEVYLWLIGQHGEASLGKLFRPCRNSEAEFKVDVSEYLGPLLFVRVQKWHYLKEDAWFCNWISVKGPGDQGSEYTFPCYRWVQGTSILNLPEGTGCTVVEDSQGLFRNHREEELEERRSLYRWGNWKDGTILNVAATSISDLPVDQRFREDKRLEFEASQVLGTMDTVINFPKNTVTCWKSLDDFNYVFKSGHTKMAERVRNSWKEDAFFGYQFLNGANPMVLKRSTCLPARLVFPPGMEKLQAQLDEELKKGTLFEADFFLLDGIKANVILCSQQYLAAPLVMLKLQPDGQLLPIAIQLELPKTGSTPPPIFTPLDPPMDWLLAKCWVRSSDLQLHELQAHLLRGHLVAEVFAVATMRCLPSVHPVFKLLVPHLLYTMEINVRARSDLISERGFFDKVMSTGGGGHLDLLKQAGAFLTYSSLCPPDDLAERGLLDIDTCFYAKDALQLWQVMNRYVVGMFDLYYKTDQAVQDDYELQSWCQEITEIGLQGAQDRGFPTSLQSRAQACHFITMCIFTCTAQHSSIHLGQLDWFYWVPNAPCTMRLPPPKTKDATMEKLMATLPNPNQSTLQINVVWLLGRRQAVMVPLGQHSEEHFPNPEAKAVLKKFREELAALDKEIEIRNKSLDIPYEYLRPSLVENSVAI
In short: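 HT22 mouse hippocampal cells were grown in DMEM with 10% FBS and penicillin/streptomycin, seeded at 1 × 10^4 cells/well and treated 18 h later at 50–70% confluence. Medium was exchanged for fresh medium with 5 mM glutamate plus compound or DMSO (≤0.1% final). Death was scored as percent LDH released to the medium versus the cell extract, background-subtracted.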

Brain [5] = assay: Cmax in CD1 mouse brain at 30 mg/kg, ip; type: ADME, organism-based; set-up: dose 30 mg/kg, route intraperitoneal; details: in vivo; in short: as §1
Liver microsome [6] = assay: Half life in rat liver microsomes in presence of NADPH; type: ADME
In short: (§3)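 Rat or mouse liver microsomes were incubated with NADPH, and half-life was taken from compound depletion. Run at a contract lab.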

Plasma [7] = assay: Cmax in CD1 mouse plasma at 30 mg/kg, ip; type: ADME, organism-based; set-up: dose 30 mg/kg, route intraperitoneal; details: in vivo; in short: as §1
Liver microsome [8] = assay: Metabolic stability in rat liver microsomes measured over 1 hr in absence of NADPH; type: ADME
In short: (§4)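 Liver microsomes (mouse or rat) were incubated without NADPH over a 1 h period, and compound degradation was followed. Run at a contract lab.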

[9] = Stability of the compound in buffer at pH 9 measured over 48 hrs; type: physicochemical; details: pH 9, 48 h
Liver [10] = assay: Metabolic stability in mouse liver microsomes measured over 1 hr in absence of NADPH; type: ADME; in short: as §4
Liver [11] = assay: Half life in mouse liver microsomes in presence of NADPH; type: ADME; in short: as §3
Brain [12] = assay: Half life in CD1 mouse brain at 30 mg/kg, ip; type: ADME, organism-based; set-up: dose 30 mg/kg, route intraperitoneal; details: in vivo; in short: as §1
[13] = Stability of the compound in buffer at pH 2 measured over 48 hrs; type: physicochemical; details: pH 2, 48 h
[14] = biological target: T2, Polyunsaturated fatty acid lipoxygenase ALOX15 (Mus musculus); assay: Inhibition of 12/15-lipoxygenase in mouse HT22 cells assessed as reduction of 12-HETE production at 10 uM after 24 hrs by HPLC/MS analysis; type: cell-based; details: HT-22
In short: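 HT22 cells were grown in 75 cm² flasks in phenol red-free DMEM with 5% FBS and treated at 50–70% confluence with 5 mM glutamate with or without compound. After 24 h the eicosanoid fraction of the medium was isolated on a C-18 cartridge. 12-HETE was quantified by HPLC/MS against a 12(S)-HETE standard curve.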

[15] = biological target: T3, Prostaglandin G/H synthase 2 (Homo sapiens) (UniProt P35354); assay: Inhibition of human COX-2 using arachidonic acid as substrate assessed as consumption of oxygen at 5 uM preincubated for 5 mins followed by substrate addition by oxygen electrode-based assay relative to control; in short: as §2
T3 sequence (whole entry): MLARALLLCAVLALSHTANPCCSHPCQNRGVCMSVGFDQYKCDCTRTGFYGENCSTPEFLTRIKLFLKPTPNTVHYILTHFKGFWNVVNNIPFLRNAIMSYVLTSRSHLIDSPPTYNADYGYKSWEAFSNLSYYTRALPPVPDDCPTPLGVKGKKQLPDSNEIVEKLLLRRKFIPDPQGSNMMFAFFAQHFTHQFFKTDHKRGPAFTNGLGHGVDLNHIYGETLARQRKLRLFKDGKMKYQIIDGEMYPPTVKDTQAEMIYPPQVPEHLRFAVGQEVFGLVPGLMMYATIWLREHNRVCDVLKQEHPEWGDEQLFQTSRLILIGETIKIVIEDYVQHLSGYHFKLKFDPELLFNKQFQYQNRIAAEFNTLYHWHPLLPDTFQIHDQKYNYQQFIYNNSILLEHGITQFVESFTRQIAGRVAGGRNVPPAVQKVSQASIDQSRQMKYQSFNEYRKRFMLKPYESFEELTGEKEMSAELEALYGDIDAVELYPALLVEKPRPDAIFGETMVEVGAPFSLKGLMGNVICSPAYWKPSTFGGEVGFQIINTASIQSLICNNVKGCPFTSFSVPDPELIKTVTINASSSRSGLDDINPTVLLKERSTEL

[16] = Stability of the compound in DPBS buffer at pH 7.4 measured over 48 hrs; type: physicochemical; details: pH 7.4, 48 h

CNc1oc(-c2cccc3ccccc23)nc1C#N
Activity (Mus musculus): 30%
t1/2 (Plasma [1]): 66 min
remaining at 2 h [2]: 100%
inhibition [3]: < 10%
inhibition [4]: Dose-dependent effect
Cmax (Brain [5]): 28.8 µM
t1/2 (Liver microsome [6]): 18 min
Cmax (Plasma [7]): 13.8 µM
Stability (Liver microsome [8]): Stable
Stability [9]: Stable
Stability (Liver [10]): Stable
t1/2 (Liver [11]): 5.5 min
t1/2 (Brain [12]): 60 min
Stability [13]: Stable
inhibition [14]: Active
inhibition [15]: < 10%
Stability [16]: Stable
